Results as given in ChEMBL document CHEMBL4052613, “Structure-activity relationship studies of 1,7-diheteroarylhepta-1,4,6-trien-3-ones with two different terminal rings in prostate epithelial cell models” (Eur J Med Chem, 2017).

Columns and labels:
PC-3 [1] = assay: Induction of apoptosis in human PC3 cells assessed as viable cells at 5 uM after 16 hrs by F2N12S orange and SYTOX green double staining based flow cytometry (reference value: 95%); assay type: functional; conditions: PC-3, 16 h, read-out: Activity
PC-3 [2] = assay: Induction of apoptosis in human PC3 cells assessed as apoptotic cells at 5 uM after 16 hrs by F2N12S orange and SYTOX green double staining based flow cytometry (reference value: 2 to 3%); assay type: functional
PC-3 [3] = assay: Induction of apoptosis in human PC3 cells assessed as necrotic cells at 5 uM after 16 hrs by F2N12S orange and SYTOX green double staining based flow cytometry (reference value: 2 to 3%); assay type: functional
PC-3 [4] = assay: Induction of apoptosis in human PC3 cells assessed as viable cells at 10 uM after 16 hrs by F2N12S orange and SYTOX green double staining based flow cytometry (reference value: 95%); assay type: functional; conditions: PC-3, 16 h, read-out: Activity
PC-3 [5] = assay: Induction of apoptosis in human PC3 cells assessed as apoptotic cells at 10 uM after 16 hrs by F2N12S orange and SYTOX green double staining based flow cytometry (reference value: 2 to 3%); assay type: functional
PC-3 [6] = assay: Induction of apoptosis in human PC3 cells assessed as necrotic cells at 10 uM after 16 hrs by F2N12S orange and SYTOX green double staining based flow cytometry (reference value: 2 to 3%); assay type: functional
PC-3 [7] = assay: Induction of apoptosis in human PC3 cells assessed as viable cells at 20 uM after 16 hrs by F2N12S orange and SYTOX green double staining based flow cytometry (reference value: 95%); assay type: functional; conditions: PC-3, 16 h, read-out: Activity
PC-3 [8] = assay: Induction of apoptosis in human PC3 cells assessed as apoptotic cells at 20 uM after 16 hrs by F2N12S orange and SYTOX green double staining based flow cytometry (reference value: 2 to 3%); assay type: functional
PC-3 [9] = assay: Induction of apoptosis in human PC3 cells assessed as necrotic cells at 20 uM after 16 hrs by F2N12S orange and SYTOX green double staining based flow cytometry (reference value: 2 to 3%); assay type: functional
PC-3 [10] = assay: Induction of apoptosis in human PC3 cells assessed as viable cells at 30 uM after 16 hrs by F2N12S orange and SYTOX green double staining based flow cytometry (reference value: 95%); assay type: functional; conditions: PC-3, 16 h, read-out: Activity
PC-3 [11] = assay: Induction of apoptosis in human PC3 cells assessed as apoptotic cells at 30 uM after 16 hrs by F2N12S orange and SYTOX green double staining based flow cytometry (reference value: 2 to 3%); assay type: functional
PC-3 [12] = assay: Induction of apoptosis in human PC3 cells assessed as necrotic cells at 30 uM after 16 hrs by F2N12S orange and SYTOX green double staining based flow cytometry (reference value: 2 to 3%); assay type: functional
PC-3 [13] = assay: Induction of apoptosis in human PC3 cells assessed as viable cells at 40 uM after 16 hrs by F2N12S orange and SYTOX green double staining based flow cytometry (reference value: 95%); assay type: functional; conditions: PC-3, 16 h, read-out: Activity
PC-3 [14] = assay: Induction of apoptosis in human PC3 cells assessed as apoptotic cells at 40 uM after 16 hrs by F2N12S orange and SYTOX green double staining based flow cytometry (reference value: 2 to 3%); assay type: functional
PC-3 [15] = assay: Induction of apoptosis in human PC3 cells assessed as necrotic cells at 40 uM after 16 hrs by F2N12S orange and SYTOX green double staining based flow cytometry (reference value: 2 to 3%); assay type: functional
PWR-1E = assay: Antiproliferative activity against human PWR-1E cells after 3 days by WST-1 assay; assay type: cell-based; conditions: 72 h
Summary of the method: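 PWR-1E non-neoplastic prostate epithelial cells grown in keratinocyte serum-free medium with bovine pituitary extract and recombinant human EGF. WST-1 proliferation read-out after 3 days of exposure.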

Structure (SMILES)	viability at 5 µM (PC-3 [1]) [%]	Activity (PC-3 [2]) [%]	Activity (PC-3 [3]) [%]	viability at 10 µM (PC-3 [4]) [%]	Activity (PC-3 [5]) [%]	Activity (PC-3 [6]) [%]	viability at 20 µM (PC-3 [7]) [%]	Activity (PC-3 [8]) [%]	Activity (PC-3 [9]) [%]	viability at 30 µM (PC-3 [10]) [%]	Activity (PC-3 [11]) [%]	Activity (PC-3 [12]) [%]	viability at 40 µM (PC-3 [13]) [%]	Activity (PC-3 [14]) [%]	Activity (PC-3 [15]) [%]	IC50 (PWR-1E) [µM]
CN[C@@H]1C[C@H]2O[C@@](C)([C@@H]1OC)n1c3ccccc3c3c4c(c5c6ccccc6n2c5c31)C(=O)NC4 [STAUROSPORINE]	87	9	4	84	10	6	68	24	8	46	47	8	31	60	9	
COc1cc(/C=C/C(=O)CC(=O)/C=C/c2ccc(O)c(OC)c2)ccc1O [CURCUMIN]																8.14
